SMILES strings stand for the structures.

This note sets out measurements from ChEMBL document CHEMBL4513216, “Probing the Open Global Health Chemical Diversity Library for Multistage-Active Starting Points for Next-Generation Antimalarials” (ACS Infect Dis, 2020).

The nature of the data set: Toxicity liver stage against HepG2, at 10uM. It is filed as cell-based. Set-up: test concentration 10 uM, cell line HepG2-A16-CD81EGFP. The note with it: human, HepG2-A16-CD81EGFP cells; read-out: INHIBITION
An outline of the steps:
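Uninfected HepG2-A16-CD81EGFP cells, 3 × 10^3 per well, 1536-well, plated on prespotted compound at 10 μM final, parasite-free screening media added to match infected plates; puromycin 10 μM positive, DMSO 0.5% negative; run in parallel with 48 h PbLuc assay at 37 °C, 5% CO2; viability by CellTiter-Glo luminescence, normalized to controls.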
As to `CCS(=O)(=O)N1CC(=O)N(CCCc2ccccc2)CC(O)C1` (configuration not stated), the cytotoxicity at 10 µM was -5.64%. `CCCC1CN(CCOC)C(=O)c2cccnc2O1` (configuration not stated): the cytotoxicity at 10 µM came to 5.42%.

For `CC(C)CCNC(=O)c1ccc(-n2cnc3ccccc3c2=O)cc1`, the cytotoxicity at 10 µM was -6.17%. To `Cc1cc(NCCO)nc2[nH]nc(N)c12` belongs -51.7%; to `CC(=O)c1c(C)nn(CC(=O)Nc2ccc(F)cc2)c1C`, -72%. The value for `CC(C)OC(=O)CN1N=C(C(=O)N2CCCC2)S(=O)(=O)c2ccccc21` was -2.93%; that for `O=C(NCc1nc2ccccc2[nH]1)c1cnn2c1OCCC2` was 0.0962%; that for `CC(NC(=O)C1CN(c2ncnc3c2nnn3C)C1)c1ccccc1` (configuration not stated) was 2.8%. The value for `Cc1cccn2c(=O)cc(OC(=O)c3ccccc3Cl)nc12` was 10.7%; that for `O=C(N1CCOCC1)N1CCc2ncnc(NC3CC3)c2CC1` was -20.9%; that for `Cc1cccc(CN2C[C@@H]3CN(C(=O)c4ccsc4)C[C@@H]3C2=O)c1` was -18.8%. With `Cc1cc(NC(=O)CCn2nc(C)c3ccccc32)n(C)n1`, the cytotoxicity at 10 µM is 3.4%. The value for `CCN(CC)C(=O)CSc1nc2cc(C)nc-2c(O)n1Cc1ccco1` was 3.49%; that for `Cc1nn(C)cc1S(=O)(=O)N(CCc1ccccc1)Cc1ccn(C)n1` was 1.43%.

In the case of `CCc1c(C)nn2c(O)cc(C3CCN(C(=O)C4CC4)C3)nc12` (configuration not stated), the cytotoxicity at 10 µM was found to be 1.97%. To `CNc1cc(C2CN(C(=O)c3cscn3)CCO2)nc(C)n1` (configuration not stated) belongs 9.49%; to `COc1cc2c(cc1CN1CCc3sccc3C1C)OCO2` (configuration not stated), 7.01%.

As for `CC(C)C(=O)N1CCCC1c1nc(N(C)C)ncc1-c1ccc(Cl)cc1` (configuration not stated), the cytotoxicity at 10 µM came out at 20.1%.

For `Cc1cc(N2CCOC(c3ccncn3)C2)ncn1` (configuration not stated), the cytotoxicity at 10 µM was found to be 2.91%. The value for `Cc1nccc(CC2COCCN(c3cnccn3)C2)n1` (configuration not stated) was 0.933%.

As to `CC(=O)N1CCCC1c1cc(Nc2nnc(C)s2)nc(C)n1` (configuration not stated), the cytotoxicity at 10 µM was -18.2%. The value for `O=S1(=O)NC(C2CCN(Cc3ccccn3)CC2)Nc2ccccc21` (configuration not stated) was -33.6%. As to `Cc1cc(C(F)(F)F)c2c(C3CCCN(C(=O)C4CC4)C3)noc2n1` (configuration not stated), the cytotoxicity at 10 µM was -25.1%.

On to `O=C1NC2(Cc3ccccc31)CN(CC1CCNCC1)C2`, for which the cytotoxicity at 10 µM was 10.8%. To `CN(C)c1ccc(C(=O)N2CCCc3cc(OC(F)(F)F)ccc32)cn1` belongs -45.9%; to `CCc1ccc2c(c1)C(CCNC(=O)CCc1ccsc1)C(=O)N2` (configuration not stated), -41.5%; to `C1CC(CN2CCCCC2C2OCCO2)C1` (configuration not stated), -12.8%. On to `Cc1cc(N(Cc2cccs2)C2CC2)n2nc(C(F)(F)F)nc2n1`, for which the cytotoxicity at 10 µM was -2.1%. As to `O=S(=O)(c1cc(F)ccc1N1CC(n2cccn2)C1)C(F)(F)F`, the cytotoxicity at 10 µM was 11.3%.

As to `COc1cccc(CC2CCCN2Cc2nccn2C)c1` (configuration not stated), the cytotoxicity at 10 µM is -6.16%. Regarding `COC(=O)CC(NC(=O)CCn1cccn1)c1ccc(C)cc1` (configuration not stated), the cytotoxicity at 10 µM turned out to be 3.28%. Turning to `Cc1cc(C)cc(C(C)NCc2nnc(C)s2)c1` (configuration not stated), the cytotoxicity at 10 µM was -5.77%.

Take `COc1ccc(CN(C)Cc2c(C)noc2C)c(Br)c1OC`: the cytotoxicity at 10 µM is -0.2%. Regarding `Cc1noc(NCc2ccc(F)cc2)n1`, the cytotoxicity at 10 µM is -5.92%.

On to `CN(C)c1cccc(C2CCCN2Cc2nnnn2C2CC2)c1` (configuration not stated), for which the cytotoxicity at 10 µM is 5.15%. On to `COc1cc(CNCCc2cc(F)cc3c2OCOC3)cc(OC)c1`, for which the cytotoxicity at 10 µM is -1.51%. The value for `CSC(C)CC(=O)N1CCC(n2ccnn2)CC1` (configuration not stated) was -47.9%. Consider `O=C(NS(=O)(=O)c1cnn(-c2ccccc2F)c1)c1ccco1`, for which the cytotoxicity at 10 µM is -8.86%.

Turning to `O=C(CN1CCOc2ccc(Cl)cc21)NCCCn1cccn1`, the cytotoxicity at 10 µM was -0.174%. To `CCCNC(=O)c1cccc2ncccc12` belongs -50.3%; to `COc1ccccc1C(C)CC(=O)N1CCN(S(N)(=O)=O)CC1` (configuration not stated), -51.3%; to `CCCN1CCC(NC(=O)NCCc2nc(CC)c(C)s2)CC1`, -19%. Consider `Cc1cc(S(=O)(=O)N2CCCc3ccc(F)cc32)sc1C(=O)O`, for which the cytotoxicity at 10 µM amounted to 18.1%.

For `Cn1ccnc1SCc1nc(C(C)(C)NC(=O)OC(C)(C)C)no1`, the cytotoxicity at 10 µM was -0.679%. To `Cn1cnc(S(=O)(=O)N2CCCC2)c1Cl` belongs 15.1%. To `CCNS(=O)(=O)c1ccc(C)c(C(=O)N(C)Cc2ccco2)c1` belongs 0.685%. To `CN(Cc1ccccc1Br)C(=O)Cn1nc(-c2ccc(F)cc2)oc1=O` belongs 9.46%. For `Cc1nn(C(C)C)c(C)c1NC(=O)c1ccncc1`, the cytotoxicity at 10 µM was -17.3%. To `CCn1ccnc1CN1CCN(Cc2ccccn2)CC1C` (configuration not stated) belongs 14.3%. Consider `Cc1nc(CN2CCC23CCN(Cc2ccoc2)CC3)cs1`, for which the cytotoxicity at 10 µM was -109%. The value for `CC(C)N(C)Cc1cc(=O)n2c(n1)CN(C(=O)c1ccc[nH]1)CCC2` was -105%; that for `CCOc1ccc(OCc2nc3c(c(=O)[nH]2)CCNC3)cc1` was 8.55%; that for `O=C(c1cn2cc(Cl)cnc2n1)N1CCOCC(O)(CN2CCCC2)C1` (configuration not stated) was -8.42%. For `CC1(C)CN(S(=O)(=O)N2CCOCC2)CC1c1ccccc1` (configuration not stated), the cytotoxicity at 10 µM came to 1.69%.

With `CN(Cc1n[nH]c2c1CCC2)c1nc(C2CCCC2)nc2c1CNC2`, the cytotoxicity at 10 µM is -3.86%. To `CCc1nc2c(N3CCC4(CC3)CC(=O)N(CC)C4)ncnc2o1` belongs -3.2%; to `Cc1nnc(NCCn2nc(C)c(Cl)c2C)o1`, 1.91%. The value for `COc1ccc(NC(=O)c2ccc(CN3CC[C@H](O)C3)cc2)c(OC)n1` was 6.21%; that for `O=C1CCCCN1CCCC(=O)N1CCC2(CC1)[C@H](O)C[C@@H]2O` was 1.12%. The value for `CN(C)c1nc2c(c(N(C)Cc3n[nH]c4c3CCCCC4)n1)CCNC2` was 2.95%; that for `Cc1ccc([C@@H]2CN(C(=O)c3cc[nH]c3)C[C@H]2NC(=O)C2CC2)cc1` was -7.59%.

For `Cc1cnccc1NCCn1ccnc1C1CCCCC1`, the cytotoxicity at 10 µM was -4.2%. Regarding `Cc1ccc(OC2(C(=O)O)CCN(C(=O)c3ccsc3)CC2)cn1`, the cytotoxicity at 10 µM was -4.09%. With `O=C1NCCCc2[nH]c(C3CCCN(C(=O)C4CC4)C3)nc21` (configuration not stated), the cytotoxicity at 10 µM was found to be 3.55%. `Cc1nc[nH]c1CNCc1cccnc1N(C)C1CCCCC1`: the cytotoxicity at 10 µM came to 5.32%. Take `CC(O)CN1CC2(CCC1=O)CCN(C(=O)c1cnn(C)c1)CC2` (configuration not stated): the cytotoxicity at 10 µM is 3.74%. The value for `COc1ccc(Cc2ncc3c(n2)CN(C(=O)C2COCCO2)C3)cc1` (configuration not stated) was -0.579%. With `CCCOCC(=O)N1CCc2c(cccc2S(=O)(=O)N2CCOCC2)C1`, the cytotoxicity at 10 µM was determined as 2.71%.

With `COCc1cc(N(C)CCc2c(C)n[nH]c2C)ncn1`, the cytotoxicity at 10 µM was found to be 0.681%.

`CC(=O)N1CCOC(CNC(=O)c2cccc(CCC(C)(C)O)c2)C1` (configuration not stated): the cytotoxicity at 10 µM was found to be 0.303%. Take `Cc1oc(-c2cccc(F)c2)nc1CN1CCOCS1(=O)=O`: the cytotoxicity at 10 µM stood at 2.74%. To `CC(=O)NCC(=O)N1CCC(C2CCN(Cc3ccc(Cl)cc3)C2)CC1` (configuration not stated) belongs -9.12%. With `COc1ccc(CC2(CO)CCN(c3cc(N)ncn3)CC2)cc1`, the cytotoxicity at 10 µM is -12.9%. For `COCCN1CCC(CN(CC2CCCO2)C(=O)COC)CC1` (configuration not stated), the cytotoxicity at 10 µM was -21.1%.

Regarding `Cn1c(Cn2ccnc2)nnc1C1CCCN(C2CCCCC2)C1` (configuration not stated), the cytotoxicity at 10 µM is -13.2%.

For `CCn1ccnc1CN1CCC(CNC(=O)c2ccc(C)nc2)C1` (configuration not stated), the cytotoxicity at 10 µM is -8.8%. As for `Nc1nccc(NCc2cc3n(n2)CCCN(C2CCCCC2)C3)n1`, the cytotoxicity at 10 µM was -16%. To `CCCc1cc(CNC(=O)C2CCOc3ccccc3C2)on1` (configuration not stated) belongs -3.8%.

Consider `CCc1cc(O)nc(C2CCCN2C(=O)c2cc(C)no2)n1` (configuration not stated), for which the cytotoxicity at 10 µM was found to be 2.69%. To `Cc1cnn(C2CN(CC(=O)NCc3ccccn3)C2)c1` belongs -10.9%; to `N#Cc1ccc(CN2CCC(c3ccnn3CCO)CC2)cc1`, -1.72%. Regarding `Cc1cc(C2CCCN2CC(=O)N(CCC#N)c2ccccc2F)on1` (configuration not stated), the cytotoxicity at 10 µM was -1.5%. The value for `CCN(CC)Cc1ccc(C(=O)N2CCN(CC(C)O)CC2)cc1` (configuration not stated) was -12.6%. As for `O=C(NCCc1ccn(-c2ccccc2)n1)N1CCC1`, the cytotoxicity at 10 µM was -0.361%. For `Cc1cc(CN2CCOC(CN(C)c3cccnn3)C2)no1` (configuration not stated), the cytotoxicity at 10 µM came out at 8.23%. As to `CN(C)C[C@H]1OC[C@@H]2CCN(S(=O)(=O)c3ccccc3)C[C@@H]21`, the cytotoxicity at 10 µM stood at 1.44%. On to `Cc1nc(CC(=O)N2CCC(c3nn(C)c4ncccc34)CC2)cs1`, for which the cytotoxicity at 10 µM was -18.9%. For `CCOC1COC2(CCN(CC3CC3)CC2)C1` (configuration not stated), the cytotoxicity at 10 µM was -106%.

On to `O=C(c1ccc(F)cc1)N1CCC2(CCCN2CC2CC2)CC1`, for which the cytotoxicity at 10 µM was 5.05%. The value for `COCC(=O)NCc1cc(=O)n2c(n1)CN(CC1CC1)CCC2` was -88.5%.

Regarding `c1cncc(CO[C@H]2CN(Cc3ccco3)[C@@H]3COC[C@H]23)c1`, the cytotoxicity at 10 µM is -101%.

As for `Cc1nc[nH]c1CN1CCc2nc3scc(C)c3c(=O)n2CC1`, the cytotoxicity at 10 µM is -35.7%. To `COCCC(=O)N1C[C@H]2CN(Cc3cccc(C)n3)C(=O)[C@H]2C1` belongs 4.4%; to `CC(C)CC(=O)N1CC[C@H]2N(C)CC[C@@]2(C(=O)Nc2cccnc2)CC1`, -96.9%. The value for `O=C(NCc1cc(=O)n2c(n1)CN(CC1CCOC1)CCC2)C1CC1` (configuration not stated) was -11.2%; that for `O=C([C@@H]1C[C@@H]2CCN(Cc3ccoc3)C[C@H]2O1)N1CCCC1` was -101%; that for `c1ccc(CN2CCO[C@H]3[C@H](OCCN4CCCC4)CC[C@@H]32)nc1` was -1.5%.
